How the values were obtained:
Format in all cases: functional, cell-based
L1210 [1] = assay: Compound level in 72 hr DFMO (5 mM)-treated L1210 cells after exposure to 10 uM spermidine; details: Mus musculus
Procedure, shortened: (§1)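 L1210 cells held in 5 mM DFMO for 72 h before polyamine addition and through a further 72 h, refed at 72 h; controls without DFMO cultured 72 h in total. Intracellular polyamines reported as nmol/mg protein (detection limit 0.2). Mean ± SD from at least four separate experiments.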

SV3T3 [2] = assay: Compound level in SV3T3 cells after 96 hr; details: Mus musculus
HT-29 [3] = assay: Compound level in HT-29 cells after 72 h; details: Homo sapiens
HT-29 [4] = assay: Compound level in HT-29 cells after 96 h; details: Homo sapiens
Procedure, shortened: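 HT29 experiment B: 5 mM DFMO for 120 h before addition and throughout a further 96 h; refed at 96 h. Cells without DFMO cultured 96 h in total. Polyamines measured as nmol/mg protein (detection limit 0.2). SD from at least four separate experiments.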

L1210 [5] = assay: Compound level in L1210 cells after 72 h; details: Mus musculus; procedure, shortened: as §1
SV3T3 [6] = assay: Compound level in DFMO-treated SV3T3 cells at 0 h; details: Mus musculus
Procedure, shortened: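 SV-3T3 fibroblasts (experiment A) held in 5 mM DFMO for 72 h before polyamine addition and throughout a further 72 h. Intracellular polyamines expressed as nmol/mg protein (detection limit 0.05). SD from at least four separate experiments, or duplicate where no SD is given.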

Compound: NCCCCN
- Level (nM (mg of protein)-1) (L1210 [1]): 0.8
- Level (nM (mg of protein)-1) (SV3T3 [2]): 0.9
- Level (nM (mg of protein)-1) (HT-29 [3]): 4.4
- Level (nM (mg of protein)-1) (HT-29 [4]): 5.9
- Level (nM (mg of protein)-1) (L1210 [5]): 5.8
- Level (nM (mg of protein)-1) (SV3T3 [6]): 0.5

Source: ChEMBL document CHEMBL1125378, “alpha-Methyl polyamines: metabolically stable spermidine and spermine mimics capable of supporting growth in cells depleted of polyamines” (J Med Chem, 1992)
